From PubChem
CHT PAM: CHT positive allosteric modulators, primary screen, cell-based, membrane potential dye, choline EC20 | High affinity choline transporter 1 (Homo sapiens), Q9GZV3 | AID 488977, 2010 | B-score at 10 µM | CHT-expressing cells; hits give high values; LV-AA mutant CHT in HEK293 cells | 310,000 tested, 0.49% active;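 active = initial fluorescence not abnormally high and integrated response B-score, plate-corrected, over 3 SD above library mean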
proCasp7 act: procaspase-7 activators, primary screen, counter-screen for procaspase-3 activator project, biochemical, absorbance, HTS, human. Caspase-7 (Homo sapiens), P55210. recombinant procaspase-7, Ac-DEVD-pNA absorbance 405 nm; D23A/D198A/D206A triple mutant, cannot self-cleave; scale: DMSO 0, 5 µM enzyme 100. activation, % at 8.5 µM. 330,000 tested, 0.093% active;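 active = percent activation above the screen-wide mean plus 3 SD, cut at about 25% in these data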
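System: Procaspase-7 triple mutant (PC-7 D3A); measure: % activation from two-timepoint absorbance difference, scaled to controls; times: 1 h compound preincubation, 2 h substrate cleavage, 25 °C; also added: Ac-DEVD-pNA substrate, 400 µM as added; measured by: Epi-absorbance of released pNA at 405 nm, two timepoints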
CHT inh: inhibitors of human choline transporter CHT | CHT-expressing cells, membrane potential dye, choline response; hits give low values | B-score at 10 µM | 310,000 tested, 0.86% active | AID 488975, 2010;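 active = B-score over 3 SD under the library average, and starting fluorescence ratio not unusually high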;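 note: choline stimulus applied at its EC90 after an EC20 pre-addition; B-score computed on integrated fluorescence ratio after choline addition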
procasp3 activ: activators of human procaspase-3 D3A mutant, primary screen, biochemical, absorbance, PC-3 D3A mutant, single concentration. AID 463141, 2010. 330,000 tested, 0.11% active. Caspase-3 (Homo sapiens), P42574. activation, % at 8.5 µM. recombinant procaspase-3 D3A, Ac-DEVD-pNA absorbance 405 nm;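 active = activation above the mean of all tested compounds plus 3 SD, cut at about 21% in these data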
Target sequence (P42574 whole entry D9A/D28A/D175A): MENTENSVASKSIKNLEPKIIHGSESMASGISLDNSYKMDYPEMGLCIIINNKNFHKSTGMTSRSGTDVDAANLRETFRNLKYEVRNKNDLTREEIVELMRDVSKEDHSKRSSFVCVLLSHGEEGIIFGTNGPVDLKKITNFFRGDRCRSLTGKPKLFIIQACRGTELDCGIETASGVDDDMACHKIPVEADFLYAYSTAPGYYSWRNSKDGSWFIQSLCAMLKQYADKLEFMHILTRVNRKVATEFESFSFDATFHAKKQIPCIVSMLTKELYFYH
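System: Procaspase-3 D3A mutant. Medium: Zinc-free 300 mM NaCl, 50 mM HEPES, 0.01% Triton X-100. Schedule: 1 h preincubation plus 2 h reaction at 25 °C. Measured by: 405 nm absorbance of p-nitroaniline, reads at 0 and 120 min. Read-out: percent activation relative to control range.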
CHT inh conf: CHT inhibitors, confirmation, cell-based, membrane potential dye, duplicate. shares compounds with CHT inh. CHT-expressing cells, choline membrane potential dye; LV-to-AA substituted CHT, HEK293 cells. CHT activity remaining % of control (hits give low values), % at 10 µM. 2,400 tested, 70% active;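 active = choline transporter activity left, mean of duplicates at 10 µM, below buffer-only control mean minus 3 SD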;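 note: depolarization triggered by choline at its EC90 following an EC20 pre-addition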
HEK293 CHT ctr: membrane potential effects in parental HEK293, counter-screen for CHT inhibitor project, cell-based, membrane potential dye | shares compounds with CHT inh | choline response; active = decrease or increase beyond buffer ±3SD | membrane potential ratio readout (active if shifted either direction beyond buffer ±3SD; no single direction) at 10 µM | 2,400 tested, 4% active | AID 493222, 2011;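 note: parental cells lack the transporter so any hit is non-specific; ratio is peak minus trough fluorescence over baseline after EC90 choline challenge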
Large screens that a line does not name were inactive (follow-up assays come after a bar, where shown). Sampled rows, rich in hits. Any-hit rate of the full collection: about 1.3%.

CCOc1cccc2sc(N(CCN(C)C)C(=O)c3ccc4c(c3)OCCO4)nc12	CHT inh -8.4 | CHT inh conf 19% | HEK293 CHT ctr inactive
O=C1C(Cl)=C(Nc2ccc(O)cc2)C(=O)c2ccccc21	none
CCCCn1c(N)c(N(C)C(=O)c2ccccc2Oc2ccccc2)c(=O)[nH]c1=O	none (no result: CHT PAM, CHT inh)
O=C(Nc1ccccc1)N(c1ccccc1)C1C=CS(=O)(=O)C1 (stereo not given)	none
Cc1ccc(SC(C)C(=O)Nc2ccccc2C(=O)N2CCOCC2)cc1 (stereo not given)	none
O=C(Nc1ccccc1Oc1cccnc1)C1CCCN(Cc2ccccc2O)C1 (stereo not given)	none
O=C(NC1CCCC1)c1ccc(COc2ccccc2Br)o1	CHT inh -5.14 | CHT inh conf inactive | HEK293 CHT ctr inactive
O=C(CC1C(=O)NCCN1Cc1ccccc1)NCCC1=CCCCC1 (stereo not given)	none
Cn1c(SCC(=O)N2CCN(c3ccccc3)CC2)nnc1-c1ccccc1	CHT inh -5.27 | CHT inh conf 61.6% | HEK293 CHT ctr inactive
CSC1=C(C#N)C(c2ccncc2)C(C(=O)Nc2ccccc2)=C(C)N1 (stereo not given)	CHT inh -5.03 | CHT inh conf 50.5% | HEK293 CHT ctr inactive
CCc1nnc(NS(=O)(=O)c2ccc(NC(=O)c3cc(Cl)ccc3Cl)cc2)s1	CHT inh -6.1 | CHT inh conf 30% | HEK293 CHT ctr inactive
COc1ccc(OCCSc2nnnn2C2CCCCC2)cc1	CHT inh -11.5 | CHT inh conf inactive | HEK293 CHT ctr inactive
O=C(O)c1ccccc1NSc1ccccc1[N+](=O)[O-]	CHT inh -5.4 | CHT inh conf 62% | HEK293 CHT ctr inactive
COc1ccccc1[C@@H]1C(c2ccccc2)=NN(c2ccccc2)[C@H]1C(=O)N1CCOC1=O	none (no result: CHT PAM, CHT inh)
COc1ccc(N(CC(=O)NC2CCCC2)C(=O)Cn2nnc(-c3ccc(C)cc3)n2)cc1	none
CCOc1ccc(CNc2ccc3c(c2)nc(C)n3C)cc1	none
CC(C)(C)C(=O)Nc1scc(-c2ccc(-c3ccccc3)cc2)c1C(=O)O	CHT inh -7.45 | CHT inh conf 36.5% | HEK293 CHT ctr inactive
Cc1ccc(S(=O)(=O)N2CCC(C(=O)N3CCCC3C(=O)N[C@@H](CC(C)C)C(=O)NCC(N)=O)CC2)cc1 (stereo not given in full)	none
CCc1ccc(/C=C/c2c([N+](=O)[O-])c(=O)n(C)c(=O)n2C)cc1	none
CCC(=O)Nc1cc(Cl)ccc1N1CCN(C(=O)CC)CC1	CHT inh -8.09 | CHT inh conf 66.6% | HEK293 CHT ctr inactive
O=c1c2cc(Br)ccc2nc(-c2ccc(Cl)cc2)n1O	CHT inh -6.1 | CHT inh conf 41% | HEK293 CHT ctr inactive
COC(=O)C1=C(C)NC(=O)/C1=C\c1cc(C)n(-c2ccccc2C)c1C	none
O=c1cc(CNc2ccc(Br)cc2)nc2sccn12	CHT inh -5.4 | CHT inh conf 59% | HEK293 CHT ctr inactive
CN(C)S(=O)(=O)c1ccc(NC(=O)C2CC3C=CC2C3)cc1 (stereo not given)	CHT inh -6.7 | CHT inh conf inactive | HEK293 CHT ctr inactive
Cc1cc(=O)oc2cc(OCC(=O)N(C)C3CCS(=O)(=O)C3)c(Cl)cc12 (stereo not given)	none
COc1ccc(N2CC(C(=O)N[C@@H](CC(C)C)C(=O)NC3CCCCC3)CC2=O)cc1 (stereo not given in full)	none
O=C1OCCC1Sc1nc(-c2ccccc2)cs1 (stereo not given)	CHT inh -9.08 | CHT inh conf 38.5% | HEK293 CHT ctr inactive
Cc1csc(NC(=O)CSC2=NS(=O)(=O)c3cc(F)ccc3N2)n1	none
CCNc1nc2[nH]c(=O)c3c(c2s1)OC(N)=C(C#N)C3c1ccc(C)cc1 (stereo not given)	CHT inh -5 | CHT inh conf 67% | HEK293 CHT ctr inactive
O=C(CCNS(=O)(=O)c1ccccc1)OCC(=O)c1ccc[nH]1	none
COc1ccc(C(=O)c2cc([N+](=O)[O-])ccc2N2CCCC2)cc1	none
